Test results published in ChEMBL document CHEMBL1141315, “Structures and radical-scavenging activities of phenolic constituents from the bark of Picea jezoensis var. jezoensis” (J Nat Prod, 2007).

Key:
[1] = system: Radical scavenging activity; experiment: Antioxidant activity assessed as DPPH radical scavenging activity; assay type: functional
Method in brief: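 Test sample in EtOH mixed with 0.1 M HOAc–NaOAc buffer (pH 5.5) and DPPH in EtOH (800 µM stock). Reacted 30 min at room temperature in microplate wells; absorbance read at 517 nm. Value reported as SC50 (50% scavenging concentration).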

[2] = Antioxidant activity assessed as superoxide anion radical scavenging activity; assay type: functional
Method in brief: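 Superoxide generated by xanthine–xanthine oxidase in 0.05 M Na2CO3 (pH 10.2) with xanthine, EDTA, BSA and nitroblue tetrazolium (stocks 3 mM, 3 mM, 1.5 mg/mL, 0.75 mM); reaction started with xanthine oxidase (0.1 mg/mL stock). Incubated 20 min at 25 °C, stopped with CuCl2, absorbance at 560 nm; IC50 reported.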

Row | Compound | SC50 [1] | IC50 [2]
1 | O=C(O)c1ccc(O)c(O)c1 [PROTOCATECHUIC ACID] | 17.3 µM | 3310 nM
2 | O=Cc1ccc(O)c(O)c1 [PROTOCATECHUALDEHYDE] | 12.2 µM | 25300 nM
3 | Oc1cc(O)c2c(c1)O[C@H](c1ccc(O)c(O)c1)[C@@H](O)C2 [CIANIDANOL] | 11.4 µM | 2310 nM
4 | COc1cc([C@@H]2Oc3c(OC)cc(CCCO)cc3[C@H]2CO)ccc1O [DIHYDRODEHYDRODICONIFERYL ALCOHOL] | 69.1 µM | 344000 nM
5 | Oc1cc(O)cc([C@H]2c3c(cc(O)c4c3O[C@H](c3ccc(O)c(O)c3)[C@@H](O)C4)O[C@@H]2c2ccc(O)c(O)c2)c1 [JEZONOCINOL B] | 11.8 µM | 1800 nM
6 | O=C1c2c(O)cc(O)cc2O[C@H](c2ccc(O)c(O)c2)[C@H]1O [(+)-TAXIFOLIN] | 10.4 µM | 1410 nM
7 | Oc1cc(O)cc([C@@H]2c3c(cc(O)c4c3O[C@H](c3ccc(O)c(O)c3)[C@@H](O)C4)O[C@H]2c2ccc(O)c(O)c2)c1 [JEZONOCINOL A] | 9.92 µM | 2030 nM
8 | O=C(O)c1cc(O)c(O)c(O)c1 [GALLIC ACID] | 8.08 µM | 530 nM
9 | O=C1C=C2O[C@H](c3ccc(O)c(O)c3)[C@@H](O)[C@@H]3c4c(O)cc(O)cc4[C@H](C23)[C@H](c2ccc(O)c(O)c2)C1 (stereo partly specified) | 3.83 µM | 
10 | COc1cc([C@H]2c3cc(O)c(OC)cc3C[C@@H](CO)[C@@H]2CO)ccc1O [ISOLARICIRESINOL] | 13.7 µM | 70700 nM
11 | O=C(O)/C=C/c1ccc(O)cc1 [COUMARIC ACID] | 117 µM | 104000 nM
